High-throughput results deposited in PubChem BioAssay by several laboratories.
An excerpt weighted towards active compounds, which were near 1.9% of everything screened.
Rev-erbA mod: modulates human Rev-erb alpha binding to DNA; P20393; Rev-erbα–FITC-DNA binding, fluorescence polarization, 90 min; activity, % at 10 µM; 0.79% of 370,000 active; AID 1259318;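 active means activity above about 14%, limit read from the data; passing the limit was not always enough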
NR2E3 ag-1: agonists of human nuclear receptor NR2E3 | GST-NR2E3/biotin-RetCOR TR-FRET, 1536-well | inhibition of corepressor binding, % at 4.78 µM | 0.12% of 320,000 active;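 active means percent inhibition above the cutoff of mean plus 3 SD of all tested compounds, set per screening campaign, cut at about 20% in these data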
Target sequence (Q9Y5X4 whole entry, looked up): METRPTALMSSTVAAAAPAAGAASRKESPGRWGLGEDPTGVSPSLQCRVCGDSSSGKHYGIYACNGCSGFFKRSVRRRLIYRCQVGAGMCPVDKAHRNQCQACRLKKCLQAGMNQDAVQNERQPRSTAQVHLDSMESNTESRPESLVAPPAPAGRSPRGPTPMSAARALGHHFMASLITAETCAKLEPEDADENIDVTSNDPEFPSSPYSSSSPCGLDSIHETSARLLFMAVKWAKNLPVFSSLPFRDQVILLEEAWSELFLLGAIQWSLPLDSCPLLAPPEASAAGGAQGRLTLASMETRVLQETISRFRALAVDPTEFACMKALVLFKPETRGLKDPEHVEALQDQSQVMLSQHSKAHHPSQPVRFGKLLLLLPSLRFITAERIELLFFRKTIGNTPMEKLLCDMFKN
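System: GST-tagged NR2E3 plus biotinylated RetCOR corepressor; Amount: 1.35 nM GST-tagged NR2E3 final; Dosing: single nominal compound dose of 4.8 µM; Schedule: 5 h incubation at 4 °C; Technique: TR-FRET with europium anti-GST and streptavidin-D2, 340 nm excitation; Controls: biotin wells as high control, 0.6% DMSO wells as low control.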
MT1-MMP act inh: blocks activation of human MT1-MMP; HT1080 RFP-PRO-GFP cells, GFP/RFP ratio fluorescence, overnight; percent of plate control window, DMSO zero; GFP/RFP ratio change, % at 20 µM; 0.061% of 360,000 active; AID 651647;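 active means GFP/RFP ratio change of at least 30% with cell ATP level not reduced by more than half and red fluorescence within 50% of control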
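Assay system: RFP-PRO-GFP reporter HT1080 cells; read-out basis: GFP/RFP fluorescence ratio; benchmarks: DMSO wells and RFP-L50D-GFP cells; doses: 20 µM single dose, 1% DMSO; schedule: overnight cell settling, then overnight compound exposure, 37 °C, 5% CO2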
NR2E3 ag-2: activates human NR2E3 receptor; inhibition of corepressor binding, % at 3.98 µM; Q9Y5X4; 0.35% of 360,000 active; CHO-S Gal4-NCOR/VP16-NR2E3 two-hybrid, luciferase; AID 602229;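 active means inhibition above the mean of all tested compounds plus 3 SD, cut at about 70% in these data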;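 further: higher means lower luciferase signal from less NR2E3 corepressor binding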
PG9 Ab binder: small molecules binding HIV-1 gp120 antibody PG9 | TR-FRET gp120-PG9 antibody binding | inhibition, % at 6.7 µM | 0.43% of 360,000 active | AID 624416; in the data active means inhibition above about 8.5%
SKN-1 inh: C. elegans SKN-1 inhibition. C. elegans VP596 Pgst-4::GFP/RFP ratio, acrylamide-induced, 24 h. inhibition, % at 21.8 µM. 0.49% of 360,000 active;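 active means interference check ratio from 0.5 to 1.5 plus GFP to RFP signal ratio inhibition reaching or exceeding a fixed threshold, cut at about 30% in these data, passing the limit was not always enough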
Rev-erbA confirm: confirmation of modulators of human Rev-erb alpha DNA binding. Rev-erb alpha FITC-DNA binding, fluorescence polarization, 90 min. 61% of 3,000 active. shares compounds with Rev-erbA mod. activation, % at 25 µM;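 active means activation at or above a set limit, or at least 3 SD above the negative control mean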
RORg counter: counter-screen for Rev-erb alpha modulators: RORgamma DNA binding. purified RORgamma protein-FITC-DNA binding, fluorescence polarization. AID 1259320. IC50, µM. shares compounds with Rev-erbA mod. 8% of 910 active;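 active means Compounds whose fitted half-maximal concentration for disrupting protein-DNA binding is below 10 micromolar; the record names Rev-erb in its text, so the target is in doubt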
Large screens that a line does not name were inactive (follow-up assays come after a bar, where shown).

O=[N+]([O-])c1ccc(N(c2ccccc2)c2ccccc2)cc1	Rev-erbA mod 44 | Rev-erbA confirm 35 | RORg counter inactive
Cc1nn(Cc2ccc(Cl)cc2)c(C)c1NC(=O)CSc1nc2c(c(C(F)(F)F)n1)CCc1ccccc1-2	Rev-erbA mod 32 | Rev-erbA confirm 25
C=CCC[C@@H](Cc1ccc(F)cc1)C(=O)OC[C@H](C)NC(=O)[C@@H](CC=C)CC(=O)N(CCO)Cc1ccccc1	Rev-erbA mod 13 (no result: NR2E3 ag-1) | Rev-erbA confirm inactive
COc1ccc(OC)c2c1sc(=NC(=O)C1COc3ccccc3O1)n2C (stereo unspecified)	Rev-erbA mod 29 | Rev-erbA confirm 21
CC(C)Cc1nnc(NC(=O)CC(C)c2ccccc2)s1 (stereo unspecified)	none
C1=Cc2cccc(OCC3CNCCO3)c2C1 (stereo unspecified)	none (no result: NR2E3 ag-1, MT1-MMP act inh, NR2E3 ag-2, PG9 Ab binder, SKN-1 inh)
CCn1c(C)c(C2=CCN(S(=O)(=O)c3ccccc3)CC2)c2ccccc21	Rev-erbA mod 28, SKN-1 inh 54 | Rev-erbA confirm 26
Cc1ccccc1N1CCN(C(=O)CN2C(=O)CC(C)(C)S(=O)(=O)c3ccccc32)CC1	none (no result: NR2E3 ag-1, MT1-MMP act inh, NR2E3 ag-2, PG9 Ab binder, SKN-1 inh)
COc1ccc(C2/C=C\CN(C(=O)Nc3ccccc3)CC(=O)N2Cc2ccc(F)cc2)cc1 (stereo unspecified)	none
O=C(Nc1cccc(OC(F)(F)F)c1)C1Cc2c(-c3ccc(Cl)cc3)ccnc2O1 (stereo unspecified)	none (no result: NR2E3 ag-1)
COc1ccc(/C=C2/SC(=O)N(CCC(=O)Nc3ccc(C)cc3)C2=O)cc1OC	Rev-erbA mod 30 (no result: MT1-MMP act inh, NR2E3 ag-2, SKN-1 inh) | Rev-erbA confirm 25
COc1ccc(C)c2sc(=NC(=O)c3cccc(N4C(=O)CCC4=O)c3)n(C)c12	Rev-erbA mod 43 | Rev-erbA confirm 23
C[C@@H]1COc2cc(N3CCCC3)ccc2S(=O)(=O)N1	none (no result: NR2E3 ag-1, MT1-MMP act inh, NR2E3 ag-2, SKN-1 inh)
CC(=O)c1cc2c(cc1N/C(=N/S(=O)(=O)c1ccc(C)cc1)c1ccc(Cl)cc1)OCO2	Rev-erbA mod 92 | Rev-erbA confirm 57 | RORg counter inactive
C=C[C@@]1(C)CC(=O)[C@@]2(O)[C@](C)(O1)[C@@H](OC(C)=O)[C@@H](O)C1C(C)(C)CC[C@H](O)[C@@]12C (stereo partly specified)	none (no result: NR2E3 ag-1, MT1-MMP act inh, NR2E3 ag-2, PG9 Ab binder, SKN-1 inh)
COc1ccc(C(=O)Nc2ccc3[nH]c(-c4cccc(OC)c4)cc(=O)c3c2)cc1	Rev-erbA mod 51 | Rev-erbA confirm inactive
COc1ccc(-c2ccc3sc4ccccc4c(=O)c3c2)cn1	Rev-erbA mod 58 | Rev-erbA confirm 61 | RORg counter inactive
COc1ccc(/C=C2/SC(=O)N(CCC(=O)Nc3ccccc3)C2=O)cc1OC	Rev-erbA mod 24 | Rev-erbA confirm 31 | RORg counter inactive
COC(=O)c1cccc(Cn2ccc3ccc(-c4ccc5ccn(C(=O)C6CC6)c5c4)cc32)c1	none (no result: NR2E3 ag-1, MT1-MMP act inh, NR2E3 ag-2, PG9 Ab binder, SKN-1 inh)
CC1(C)Cc2c(c(N3CCCC3)nc3sc(C(=O)Nc4ccccc4)c(N)c23)CO1	Rev-erbA mod 50 | Rev-erbA confirm 44 | RORg counter inactive
C[C@]12CCC(=O)C=C1CCC1C2[C@@H](O)C[C@@]2(C)C1CC[C@]2(O)C(=O)COC(=O)CCC(=O)O (stereo partly specified)	none (no result: NR2E3 ag-1, MT1-MMP act inh, NR2E3 ag-2, PG9 Ab binder, SKN-1 inh)
CCCOc1ccc(/C(CC)=N/NC(=O)C2(C)CC2(Br)Br)cc1 (stereo unspecified)	Rev-erbA mod 34 | Rev-erbA confirm 47 | RORg counter inactive
CCOc1ccc(NC(=O)c2sc3nc(N4CCOCC4)c4c(c3c2N)CC(C)(C)OC4)cc1	Rev-erbA mod 33 | Rev-erbA confirm inactive
COc1ccccc1CNC(=O)C[C@H]1CC[C@H]2[C@@H](COc3ccc(NC(=O)Nc4ccccc4)cc3C(=O)N2C)O1	none (no result: NR2E3 ag-1, MT1-MMP act inh, NR2E3 ag-2, PG9 Ab binder, SKN-1 inh)
CCN(CC)S(=O)(=O)c1cccc2cccnc12	none
O=C(Nc1ccc(F)cc1)OCc1cn(Cc2cc(F)ccc2F)nn1	none (no result: NR2E3 ag-1, MT1-MMP act inh, NR2E3 ag-2, PG9 Ab binder, SKN-1 inh)
CCCCCOc1ccc(NC(=O)CSc2cccc3cccnc23)cc1	Rev-erbA mod 46 | Rev-erbA confirm 39 | RORg counter 1.4
Cn1nc(CC(=O)N2CCN(c3ccccc3)CC2)c2ccccc2c1=O	none
CCOC(=O)c1c(NC(=S)NCCc2ccccc2)sc2c1CC(C(C)C)OC2 (stereo unspecified)	Rev-erbA mod 26 | Rev-erbA confirm 25
Cc1cc(NC2CCCC2)n2nc(C)c(-c3ccccc3)c2n1	none
Cc1occc1C(=O)N1CCN(c2ccccc2)CC1	none
N#Cc1c(NC(=O)CSc2nc3c(c(C(F)(F)F)n2)CCc2ccccc2-3)sc2c1CCCC2	Rev-erbA mod 40 | Rev-erbA confirm 23
O=C(/C=C\Nc1ccc(Cl)cn1)c1ccc(Br)cc1	Rev-erbA mod 67 | Rev-erbA confirm inactive
CCOC(=O)c1sc(=NC(=O)c2ccc(OC(C)C)cc2)n(C)c1C	Rev-erbA mod 44 | Rev-erbA confirm 38 | RORg counter 4.4
CC(=O)c1cc(-c2ccccc2)n(CC(=O)NCc2ccc(Cl)cc2)c1C	Rev-erbA mod 24 (no result: NR2E3 ag-1, MT1-MMP act inh, NR2E3 ag-2, PG9 Ab binder, SKN-1 inh) | Rev-erbA confirm 16
COC(=O)C1=C(C)N(Cc2cccc(C(F)(F)F)c2)C(=NCc2ccc3c(c2)OCO3)NC1CCc1ccccc1 (stereo unspecified)	none (no result: NR2E3 ag-1, MT1-MMP act inh, NR2E3 ag-2, SKN-1 inh)
Cc1ccccc1Cn1cc(NC(=O)CSc2nc3c(c(C(F)(F)F)n2)CCc2ccccc2-3)cn1	Rev-erbA mod 19 | Rev-erbA confirm inactive
O=C(Nc1ccc(F)c(Cl)c1)c1cc(C2CCCCN2C(=O)CCc2ccccc2)on1 (stereo unspecified)	none (no result: NR2E3 ag-1)
COc1ccc(-c2cc(C(F)(F)F)n3ncc(C(=O)NCC4CCCO4)c3n2)cc1 (stereo unspecified)	Rev-erbA mod 47 (no result: NR2E3 ag-1) | Rev-erbA confirm 22
C[C@]12CCC3c4ccc(O)cc4CCC3C1CC[C@@H]2OC(=O)CCC1CCCC1 (stereo partly specified)	none (no result: NR2E3 ag-1, MT1-MMP act inh, NR2E3 ag-2, PG9 Ab binder, SKN-1 inh)
Cc1ccccc1N1C(=O)c2cccc3c(N(C)CCO)ccc(c23)C1=O	Rev-erbA mod 40 | Rev-erbA confirm 38
CCOC(=O)c1sc(=NC(=O)c2cccs2)n(C)c1C	Rev-erbA mod 31 | Rev-erbA confirm inactive
CCC(=O)N=c1sc2c(OC)ccc(OC)c2n1C	Rev-erbA mod 47 | Rev-erbA confirm 30 | RORg counter inactive
CN(Cc1ccccc1)C(=O)CSc1nc2c(c(C(F)(F)F)n1)CCc1ccccc1-2	none
NC(=O)[C@@H]1CCCN1C(=O)[C@H]1O[C@@H](n2ccc(N)nc2=O)[C@H](O)[C@@H]1O	none (no result: NR2E3 ag-1, MT1-MMP act inh, NR2E3 ag-2, SKN-1 inh)
O=C(Nc1ccccc1)c1ccc(N2CCN(c3ccccc3)CC2)c(S(=O)(=O)N2CCOCC2)c1	Rev-erbA mod 61 | Rev-erbA confirm 29
COc1ccc(C)c2sc(=NC(=O)C(C)C)n(C)c12	Rev-erbA mod 158 | Rev-erbA confirm 11
